In publication PMC7261135 (Journal of medicinal chemistry, 2020):
Like-named read-outs stand apart in the source and are kept apart here. Values belong to the compound of their own block, whether it stands above or below them.

Key:
[1] = in vitro plasma stability; format: in vitro ADME; conditions: rat plasma (rat serum)
Procedure, shortened: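 Test compound incubated in rat serum, with diltiazem run alongside as assay QC control.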

[2] = solution stability at pH 5.0, 7.4, 9.4; format: physicochemical
[3] = liver microsomal stability; format: in vitro ADME, rat
mGluR4 [4] = target: T1, mGluR4 (Homo sapiens, UniProt Q14833); experiment: competitive binding assay with [^3H]4 in mGluR4 transfected CHO cells
mGluR4 [5] = target: T2, mGluR4 (Rattus norvegicus, UniProt P31423); experiment: PET blocking studies of [^18F]15 binding; format: in vivo, Sprague Dawley rats; conditions: rats
Procedure, shortened: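 Male Sprague Dawley rats under isoflurane/nitrous oxide (1.0–1.5% isoflurane) with a tail-vein catheter. Blocker 1, 2 or 3 mg/kg in saline with 10% DMSO, 5% Tween-20, 85% PBS, given 1 min before iv tracer (18–34 MBq). Dynamic PET 60 min, CT for attenuation correction, MLEM reconstruction. Regional time-activity curves; blocking as percent change from baseline scans.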

[6] = Log D7.4, scaled-down shake flask method using [^18F]15; format: physicochemical; conditions: octanol/phosphate buffer, pH 7.4
Procedure, shortened: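 Radiolabelled test compound (74 kBq) was partitioned between octanol and pH 7.4 phosphate buffer, vortexed 2 min and centrifuged 2 min, and both phases were sampled. An octanol aliquot went into fresh octanol/buffer and the cycle was repeated to give six sets. Gamma counting; Log D = log(octanol counts × 10 / buffer counts).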

mGluR4 [7] = target: T1, mGluR4; experiment: mGluR4 Gi fold shift assay; format: cell-based
Procedure, shortened: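 Split-luciferase GloSensor cAMP biosensor read-out of Gi-coupled mGluR4 signalling. L-SOP concentration-response curves were run with test compound at 3.0 μM and the leftward shift measured; efficacy given relative to glutamate maximum. Data from NIMH PDSP, averaged over at least three independent determinations run in triplicate.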

[8] = ex vivo biodistribution of [^18F]15; format: in vivo; conditions: male Sprague Dawley rats
mGluR4 [9] = target: T2, mGluR4; experiment: PET imaging of [^18F]15, baseline; format: in vivo, Sprague Dawley rats; conditions: rats
[10] = rat liver microsomes with NADPH

T1 sequence (Q14833 33-912): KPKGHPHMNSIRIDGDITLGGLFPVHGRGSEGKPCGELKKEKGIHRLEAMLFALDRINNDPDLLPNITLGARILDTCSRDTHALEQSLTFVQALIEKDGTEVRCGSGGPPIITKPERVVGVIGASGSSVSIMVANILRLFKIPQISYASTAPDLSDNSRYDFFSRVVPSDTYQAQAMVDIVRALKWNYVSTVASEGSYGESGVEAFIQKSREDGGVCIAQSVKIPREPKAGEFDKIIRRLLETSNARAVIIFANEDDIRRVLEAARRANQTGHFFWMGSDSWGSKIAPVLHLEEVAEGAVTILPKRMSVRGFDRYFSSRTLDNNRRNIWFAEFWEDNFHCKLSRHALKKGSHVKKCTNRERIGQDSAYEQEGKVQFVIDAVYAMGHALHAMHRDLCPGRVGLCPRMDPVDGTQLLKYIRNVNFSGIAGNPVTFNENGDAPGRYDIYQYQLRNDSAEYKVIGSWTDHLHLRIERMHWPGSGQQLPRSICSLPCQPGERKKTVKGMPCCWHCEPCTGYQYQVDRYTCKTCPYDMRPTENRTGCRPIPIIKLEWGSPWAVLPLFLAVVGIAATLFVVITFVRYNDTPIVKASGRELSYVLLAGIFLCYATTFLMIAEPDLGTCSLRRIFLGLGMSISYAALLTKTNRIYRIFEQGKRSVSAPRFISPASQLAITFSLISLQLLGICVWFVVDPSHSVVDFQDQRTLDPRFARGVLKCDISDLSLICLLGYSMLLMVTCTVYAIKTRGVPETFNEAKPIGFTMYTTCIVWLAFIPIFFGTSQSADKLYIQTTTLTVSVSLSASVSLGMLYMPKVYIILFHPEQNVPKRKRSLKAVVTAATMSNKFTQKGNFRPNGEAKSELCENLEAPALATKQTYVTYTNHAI
T2 sequence (P31423 33-912): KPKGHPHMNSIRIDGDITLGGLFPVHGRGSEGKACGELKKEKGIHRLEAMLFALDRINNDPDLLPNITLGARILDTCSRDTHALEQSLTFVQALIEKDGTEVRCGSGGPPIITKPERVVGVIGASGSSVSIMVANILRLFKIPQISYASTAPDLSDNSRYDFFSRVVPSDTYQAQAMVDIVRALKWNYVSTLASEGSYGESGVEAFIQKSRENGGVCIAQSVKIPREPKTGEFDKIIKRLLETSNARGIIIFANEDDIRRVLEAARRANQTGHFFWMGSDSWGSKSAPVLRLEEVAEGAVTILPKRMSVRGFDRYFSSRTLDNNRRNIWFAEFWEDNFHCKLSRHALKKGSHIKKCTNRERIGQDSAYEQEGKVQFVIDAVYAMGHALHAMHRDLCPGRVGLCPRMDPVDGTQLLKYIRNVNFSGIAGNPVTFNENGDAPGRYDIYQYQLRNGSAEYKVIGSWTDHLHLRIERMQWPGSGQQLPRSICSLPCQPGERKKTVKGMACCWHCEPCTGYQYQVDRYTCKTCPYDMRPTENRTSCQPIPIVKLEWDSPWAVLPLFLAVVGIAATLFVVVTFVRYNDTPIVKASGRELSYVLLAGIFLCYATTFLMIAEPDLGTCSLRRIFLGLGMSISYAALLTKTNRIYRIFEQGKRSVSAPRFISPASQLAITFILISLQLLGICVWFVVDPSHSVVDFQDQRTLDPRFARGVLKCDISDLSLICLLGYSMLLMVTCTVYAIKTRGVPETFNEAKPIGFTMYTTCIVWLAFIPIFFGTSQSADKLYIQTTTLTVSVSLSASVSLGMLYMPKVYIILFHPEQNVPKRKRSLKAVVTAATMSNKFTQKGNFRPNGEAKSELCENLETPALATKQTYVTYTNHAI

SMILES: COc1cc(NC(=O)c2ccccn2)ccc1Cl [Compound 4]
The plasma stability: The intact ± SEM at 120 (min%) [1]: 98.2 ± 6.3%
The solution stability: The intact ± SEM at 120 min ([2]; pH = 5.0): 92.7 ± 3.1%
The solution stability: The intact ± SEM at 120 min ([2]; pH = 7.4): 97.3 ± 1.1%
The solution stability: The intact ± SEM at 120 min ([2]; pH = 9.4): 89.1 ± 2.1%

SMILES: CSc1cc(NC(=O)c2ccccn2)ccc1Cl [Compound 13]
The microsome stability Clint [3, 10]: 54.8 μL/min /mg protein
The microsome stability t1/2 [3, 10]: 25.3 min
IC50 (mGluR4 [4]; read-out: IC50±SE, mGluR4 transfected CHO cells, 2 nM [^3H]4, test compound 0.01 nM to 10 μM): 3.5 ± 0.7 nM
blocking of [^18F]15 binding in striatum (mGluR4 [5]; blocking agent 1 mg/kg): 18%
blocking of [^18F]15 binding in striatum (mGluR4 [5]; blocking agent 2 mg/kg): 20%
blocking of [^18F]15 binding in striatum (mGluR4 [5]; blocking agent 3 mg/kg): 28%
blocking of [^18F]15 binding in the whole brain (mGluR4 [5]; blocking agent 1, 2 or 3 mg/kg, 1 min before tracer): 22–25%
The plasma stability: The intact ± SEM at 120 (min%) [1]: 91.5 ± 2.5%
The solution stability: The intact ± SEM at 120 min ([2]; pH = 5.0): 85.9 ± 0.8%
The solution stability: The intact ± SEM at 120 min ([2]; pH = 7.4): 87.9 ± 3.4%
The solution stability: The intact ± SEM at 120 min ([2]; pH = 9.4): 89.3 ± 1.3%

SMILES: COc1ccc([C@@H]2Sc3ccccc3N(CCN(C)C)C(=O)[C@@H]2OC(C)=O)cc1 [Diltiazem]
The plasma stability: The intact ± SEM at 120 (min%) [1]: 49.0 ± 10.6%
The solution stability: The intact ± SEM at 120 min ([2]; pH = 5.0): 94.7 ± 1.4%
The solution stability: The intact ± SEM at 120 min ([2]; pH = 7.4): 99.0 ± 5.7%
The solution stability: The intact ± SEM at 120 min ([2]; pH = 9.4): 69.8 ± 2.6%

Continued, values first:

microsomal CLint ([3]; rat, liver microsomes): 24.2 µL/min/mg
logD [6]: 3.82
IC50 (mGluR4 [4]): 3.5 ± 0.5 nM
leftward shift of agonist (L-SOP) response curve (mGluR4 [7]; at 3.0 μM): 7.5 fold
Emax at 3 µM (mGluR4 [7]; read-out: Glu Max efficacy): 98.3%
The plasma stability: The intact ± SEM at 120 (min%) [1]: 84.5 ± 10.2%
The solution stability: The intact ± SEM at 120 min ([2]; pH = 5.0): 87.1 ± 0.9%
The solution stability: The intact ± SEM at 120 min ([2]; pH = 7.4): 88.3 ± 1.9%
The solution stability: The intact ± SEM at 120 min ([2]; pH = 9.4): 84.3 ± 1.8%
SMILES: [2H]C([2H])(F)Sc1cc(NC(=O)c2ccccn2)ccc1Cl [Compound 15, N-(4-Chloro-3-((fluoromethyl-d2)thio)phenyl)picolinamide]

accumulation in brain ([8]; at 10 min after iv injection): 0.41±0.18 % ID/g
accumulation in heart ([8]; at 20 min after iv injection): 0.50±0.08 % ID/g
accumulation in liver ([8]; at 20 min after iv injection): 1.33±0.12 % ID/g
accumulation in lungs ([8]; at 20 min after iv injection): 0.58±0.17 % ID/g
accumulation in kidneys ([8]; at 30 min after iv injection): 0.93±0.57 % ID/g
time of highest accumulation in the thalamus (mGluR4 [9]; after administration of the ligand): about 2 min
maximum average uptake in the thalamus (mGluR4 [9]; time interval 1–10 min after administration): 1.77±0.26 % ID/cc
SMILES: [2H]C([2H])([18F])Sc1cc(NC(=O)c2ccccn2)ccc1Cl [[^18F]15, [^18F]-N-(4-chloro-3-((fluoromethyl-d2)thio)phenyl)-picolinamide]
